Active and inactive are the calls of the source. The calls are words filed in the database; no cut-off is given here.

A word on the IC50: it is the concentration needed to halve the response being measured.

The subject of data set [1] is HCT-116. The data set can be described thus: Downregulation of p-p21 levels in human HCT-116 cells at 2 uM incubated for 24 hrs by Western blotting analysis. Type of data set: functional, cell-based. In short, it runs like this: (§1)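 HCT-116 lysates were made on ice in PBS with 1 mM EDTA, 1% NP-40, protease and phosphatase inhibitors, then sonicated and cleared by centrifugation. Protein was measured by DC assay. 40 µg ran on 10% SDS-PAGE and went onto PVDF (0.45 µm). Blocking used 5% milk/TBST; primary antibodies ran overnight at 4°C, then HRP secondaries for 1 h. Detection was ECL with densitometric quantitation of scanned bands.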
In general terms: Immunoblotting shows a protein as a band on a membrane.

Data set [2] concerns HCT-116. As to the kind of experiment: Downregulation of pim-1 levels in human HCT-116 cells at 2 uM incubated for 24 hrs by Western blotting analysis. Type of data set: functional, cell-based. The essentials: as §1
In data set [3] the test system is HCT-116. As to the kind of experiment: Downregulation of c-Myc levels in human HCT-116 cells at 2 uM incubated for 24 hrs by Western blotting analysis. Type of data set: functional, cell-based. The essentials:
as §1

The subject of data set [4] is LS174T. As to the kind of experiment: Antiproliferative activity against siRNA-mediated Pim-1 knockout human LS174T cells assessed as reduction in cell viability measured after 72 hrs. Conditions: dose 0.13-130 µM. The class given is functional, cell-based. In short, it runs like this: (§2)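 HCT-116 (1 x 10^3/well) or LS174T (3 x 10^3/well) cells were grown in IMDM/10% FCS at 37°C, 5% CO2. The medium was replaced with IMDM/10% FCS containing the inhibitor at the indicated concentrations, and cells were kept 72 h at 37°C. Inhibitor stock was 20 mg/ml in DMSO, diluted in PBS or medium.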

Data set [5] has as its system HCT-116. As to the kind of experiment: Antiproliferative activity against siRNA-mediated Pim-1 knockout human HCT-116 cells assessed as reduction in cell viability measured after 72 hrs. Type of data set: functional, cell-based. Conditions: dose 0.066-66 µM. The essentials:
as §2

Data set [6] deals with HCT-116. As to the kind of experiment: Downregulation of p-STAT3 levels at serine 727 residue in human HCT-116 cells at 2 uM incubated for 24 hrs by Western blotting analysis. Type of data set: functional, cell-based. In short, it runs like this: as §1
The subject of data set [7] is HCT-116. The data set can be described thus: Downregulation of E-cadherin levels in human HCT-116 cells at 2 uM incubated for 24 hrs by Western blotting analysis. The class given is functional, cell-based. The essentials: as §1
Data set [8] has as its system HCT-116. The data set can be described thus: Induction of apoptosis in siRNA-mediated Pim-1 knockout human HCT-116 cells assessed as increase in caspase 3/7 activity at 0.7 uM incubated for 72 hrs by Caspase-Glo 3/7 reagent based microplate reader analysis. The class given is functional, cell-based. The essentials: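 HCT-116 cells (1 x 10^3/well) were exposed to the inhibitor in IMDM/10% FCS for 72 h at 37°C. Caspase-3/7 was read by Caspase-Glo 3/7: substrate diluted 1:5 in serum-free medium, 1 h at room temperature in the dark, then luminescence. A WST-1 assay run in parallel on the same plate normalized for cell density.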

In data set [9] the test system is HCT-116. As to the kind of experiment: Synergistic antitumor activity against PEI complexed siRNA-mediated luciferase knockout human HCT-116 cells xenografted in athymic nude mouse assessed as tumor growth inhibition at 70 mg/kg, ip administered on day 3 to 4 measured after 14 days. Type of data set: functional. Conditions: HCT-116, 336 h, time 14 day, read-out: TGI.

In data set [10] the test system is HCT-116. As to the kind of experiment: Antiproliferative activity against siRNA-mediated Pim-1 knockout human HCT-116 cells assessed as increase in pim-1 mRNA levels measured after 24 hrs by q-PCR analysis. Conditions: dose 1-3 µM. The class given is functional, cell-based. In short, it runs like this:
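HCT-116 cells seeded at 3.5 x 10^5 per six-well well under standard conditions, then exposed 24 h at 37°C to 1 or 3 µM in IMDM/10% FCS. Total RNA was extracted by phenol/chloroform, and Pim-1 mRNA was measured by SYBR Green qPCR run in parallel with actin. Levels were expressed as 2^CP(target)/2^CP(actin).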

The nature of data set [11]: Downregulation of miR-15b expression in human HCT-116 cells at 3 uM incubated for 24 hrs by […] analysis. The class given is functional.
Data set [12] concerns HCT-116. As to the kind of experiment: Synergistic antitumor activity against PEI complexed siRNA-mediated Pim-1 knockout human HCT-116 cells xenografted in athymic nude mouse assessed as tumor growth inhibition at 70 mg/kg, ip administered on day 3 to 4 measured after 14 days. The class given is functional. Conditions: HCT-116, 336 h, time 14 day, read-out: TGI. For orientation: A xenograft is tissue or cells of one species grown in another, often human tumour cells in immunodeficient mice.

Data set [13] concerns HCT-116. As to the kind of experiment: Synergistic antitumor activity against PEI complexed siRNA-mediated Pim-1 knockout human HCT-116 cells xenografted in athymic nude mouse assessed as tumor growth inhibition at 40 mg/kg, ip administered on day 3 to 4 measured after 14 days. The class given is functional. Conditions: HCT-116, 336 h, time 14 day, read-out: TGI.
Data set [14] deals with HCT-116. As to the kind of experiment: Induction of apoptosis in siRNA-mediated Pim-1 knockout human HCT-116 cells assessed as fold increase in caspase 3/7 activity incubated for 72 hrs by Caspase-Glo 3/7 reagent based microplate reader analysis. The class given is functional. In short, it runs like this:
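HCT-116 cells, 5 x 10^2 per well, transfected with 20 nM siPim-1 […], held 72 h at 37°C. Caspase substrate diluted 1:5 in serum-free medium added for 1 h at room temperature in the dark; luminescence read. Signal normalized to a parallel WST-1 assay on the same plate. Means ± SEM.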

Data set [15] deals with HCT-116. As to the kind of experiment: Antitumor activity against PEI complexed siRNA-mediated Pim-1 knockout human HCT-116 cells xenografted in athymic nude mouse assessed as increase in pim-1 levels in tumor at 40 to 70 mg/kg, ip administered on day 3 to 4 measured after 14 days by immunohistochemical staining based analysis. Type of data set: functional, organism-based. Conditions: dose 40-70 mg/kg, time 14.0 day. The essentials:
(§3)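 Nude mice (Foxn1nu, 6–8 weeks) carried s.c. HCT-116 flank tumours (1.5 x 10^6 cells) and were randomized at 40–50 mm3, n = 12 tumours/group. PEI F25-LMW-complexed siRNA (Pim-1 or control) was given at 10 µg i.p. every 2–3 days; 70 or 40 mg/kg in PBS was given i.p. every 3–4 days. Paraffin tumour sections were stained for Pim-1 and ranked 0–4.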

For data set [16], the system named is HCT-116. As to the kind of experiment: cells. Conditions: Homo sapiens, HCT-116, 72 h.
Data set [17] concerns HCT-116. As to the kind of experiment: Antitumor activity against PEI complexed siRNA-mediated luciferase knockout human HCT-116 cells xenografted in athymic nude mouse assessed as increase in pim-1 levels in tumor at 40 to 70 mg/kg, ip administered on day 3 to 4 measured after 14 days by immunohistochemical staining based analysis. Type of data set: functional, organism-based. Conditions: dose 40-70 mg/kg, time 14.0 day. In short, it runs like this:
as §3

The nature of data set [18]: Toxicity in athymic nude mouse xenografted with human HCT-116 cells assessed as behavioural changes in at 40 mg/kg, ip administered twice a week measured after 14 days. The class given is organism-based. Conditions: in vivo, 336 h, time 14 day.
In data set [19] the test system is HCT-116. As to the kind of experiment: Synergistic antitumor activity against PEI complexed siRNA treated human HCT-116 cells xenografted in athymic nude mouse assessed as tumor growth inhibition at 40 mg/kg, ip administered on day 3 to 4 measured after 14 days. The class given is functional. Conditions: HCT-116, 336 h, time 14 day, read-out: TGI.
Data set [20] relates to HCT-116. As to the kind of experiment: Induction of miR-15b mediated pim-1 expression in human HCT-116 cells assessed as increase in luciferase activity at 3 uM incubated for 72 hrs by luminometer analysis. The class given is functional, cell-based. The essentials:
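HCT-116 cells (3 x 10^4 per 24-well well) co-transfected via PEI F25-LMW with 125 ng pGL3 luciferase reporter carrying Pim-1 3′UTR, intact or miR-15b-seed-mutated. After 48 h, 1 or 3 µM in IMDM/10% FCS was added for 24 h at 37°C. Lysate was mixed with luciferase substrate and read on a luminometer.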

For data set [21], the system named is HCT-116. As to the kind of experiment: Induction of apoptosis in human HCT-116 cells assessed as fold increase in caspase 3/7 activity incubated for 72 hrs by Caspase-Glo 3/7 reagent based microplate reader analysis. The class given is functional.
Data set [22] relates to HCT-116. As to the kind of experiment: Synergistic antitumor activity against human HCT-116 cells xenografted in athymic nude mouse assessed as tumor growth inhibition at 70 mg/kg, ip administered on day 3 to 4 measured after 14 days. Type of data set: functional. Conditions: HCT-116, 336 h, time 14 day, read-out: TGI.
The nature of data set [23]: Toxicity in athymic nude mouse xenografted with human HCT-116 cells assessed as change in body weight at 40 mg/kg, ip administered twice a week measured after 14 days. The class given is organism-based. Conditions: in vivo, 336 h, time 14 day.
The nature of data set [24]: Toxicity in athymic nude mouse xenografted with human HCT-116 cells assessed as change in body weight at 70 mg/kg, ip administered twice a week measured after 14 days. The class given is organism-based. Conditions: in vivo, 336 h, time 14 day.
For data set [25], the system named is HCT-116. As to the kind of experiment: cells. Conditions: Homo sapiens, HCT-116, 72 h. This is another data set of the same source.
Data set [26] in a line: Toxicity in athymic nude mouse xenografted with human HCT-116 cells assessed as behavioural changes in at 70 mg/kg, ip administered twice a week measured after 14 days. Type of data set: organism-based. Conditions: in vivo, 336 h, time 14 day.

With `Cn1c2c(c3ccc(Cl)c(Cl)c31)C(C#N)C1(CCNCC1)NC2=O` (stereo unspecified), the result in [1], in data set [2], in [3], in [6], in data set [7] and in [8] was Active. In addition, the Activity result in data set [4] and in data set [5] was “Dose-Dependent Effect” each time.

As for `O=c1[nH]cc(F)c(=O)[nH]1` [FLUOROURACIL], the inhibition in vivo at 70 mg/kg in [9] was approximately 30%; in data set [12] it was approximately 30%; in data set [22], approximately 40%. In addition, the Activity entry in [10] was “Dose-Dependent Effect”; in data set [11] it was 40%; in [18], “Non-Toxic”; in [23], “Non-Toxic”; in data set [24] it was “Toxic”; in data set [26], “Toxic”. Besides, the inhibition in vivo at 40 mg/kg was approximately 60% in data set [13] and approximately 20% in [19]. The “fold change (FC)” value is reported as 1.4 in data set [14] and approximately 1.7 in data set [21]. Moreover, the result in data set [15], in [17] and in data set [20] was Active. The values for the concentration for half-maximal inhibition (IC50) in data set [16] and in data set [25] were 3.2 µM and 10.1 µM, respectively.

Values taken from ChEMBL document CHEMBL5647689, “Functional role and therapeutic potential of the pim-1 kinase in colon carcinoma” (Neoplasia, 2013).
